Screens: PubChem BioAssay, several laboratories
Diaph inh CS: diaphorase inhibitors and chemical oxidizers, primary screen, counter-screen for diaphorase-coupled primary assays, biochemical, uHTS, resorufin fluorescence; inhibition, % at 20 µM; actives 0.69% (n = 190,000); AID 1217, 2008; diaphorase resazurin-to-resorufin fluorescence, NADH, 16 min; bacterial (C. kluyveri) enzyme, not human;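 active means primary screen inhibition at 20 µM above a set limit, cut at about 50% in these data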
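Assay system – diaphorase enzyme from Clostridium kluyveri · Amount – diaphorase 0.14 U/mL (working solution) · Times – reaction incubation of 16 min at room temperature · Controls – No-NADH positive control and DMSO neutral control · Signal – resorufin fluorescence 544/590 nm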
KCC2 mod: KCC2 cotransporter modulators, thallium flux, primary screen, cell-based, HEK293 KCC2, FluoZin-2 fluorescence, MLSMR; AID 1456, 2008; B-score of Tl+ flux slope (higher = more flux/activation; lower = inhibition) at 10 µM; actives 2.2% (n = 190,000); KCC2 cells, thallium flux FluoZin-2 fluorescence; Solute carrier family 12 member 5 (Homo sapiens), Q9H2X9;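 active means thallium flux slope and its plate-corrected score both differing from the plate sample mean at a set confidence after two filtering rounds, in either direction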;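 further: slope of fluorescence scaled to starting intensity during 10 to 20 s after thallium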
Diaphorase act: compounds boosting diaphorase resazurin reduction – biochemical, uHTS, resorufin fluorescence, counter-screen for diaphorase-coupled primary assays, primary screen; Diaphorase/resazurin coupled assay, 16 min; hits give high values; 1 = vehicle wells, 0 = NADH-free wells; activation factor at 20 µM; actives 0.005% (n = 190,000); AID 1229, 2008;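 active means diaphorase activity raised at least twofold by the compound at 20 µM; inactive means activation factor below 2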
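Material: purified diaphorase enzyme from Clostridium kluyveri / Medium: HEPES pH 7.4 buffer with MgCl2 and Tween 20 / Schedule: enzyme reaction of 16 min at room temperature / Measured by: resorufin fluorescence, excitation 544 nm, emission 590 nm / Evaluation: rise in resorufin formation, marking diaphorase activation or chemical reduction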
L major viab: Leishmania major promastigote growth inhibition, primary screen. actives 9% (n = 200,000). inhibition, % at 10 µM. AID 1063, 2008. Leishmania major promastigotes, resazurin fluorescence viability; in the data active means inhibition above about 50%;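 further: promastigotes grown with compound for 44 hours at 28 °C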
ROMK primary: ROMK potassium channel modulators, primary screen, cell-based, thallium flux, MLSMR library | Tet-inducible ROMK, thallium flux fluorescence; actives lie on both sides | actives 2% (n = 130,000) | B-score at 10 µM | ATP-sensitive inward rectifier potassium channel 1 (Homo sapiens), P48048;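 active means signal ratio slope over the read window, or its plate-corrected B-score, at least 3 SD from the plate mean, either direction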;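 further: B-score of the F/F0 ratio slope over 7 to 12 s after thallium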
WT yeast gro inh: growth inhibition of WT strain, primary screen, mitochondrial fusion inhibitor project, WT and mutant strains, chemical genetic; actives 2.1% (n = 190,000); mitochondrial fusion phenotypic screen; inhibition, % at 10 µM; in the data active means inhibition above about 58%; tested in S. cerevisiae
Of the large screens only hits and unclear results are named; the others gave an inactive call. This is a sample that favours compounds with a hit; in the whole collection about 12% have one here.

Nc1ccc(C(=O)OCc2nc3cc4ccccc4cc3[nH]2)cc1	L major viab 63
CN(CC1CCCO1)S(=O)(=O)c1ccc(C(=O)Nc2nccs2)cc1 (stereo not drawn)	none (no result: Diaph inh CS, Diaphorase act, L major viab, WT yeast gro inh)
CCOC(=O)N/N=C/c1cc(C)n(-c2cccc3ccccc23)c1C	none (no result: ROMK primary)
COc1ccc(CSc2nnc3[nH]c(=O)cc(N)n23)cc1	none
Nc1c2c(nc3ccc(Br)cc13)N(c1ccccc1)CC2	L major viab 100.4
CC(=O)Nc1cccc(NC(=O)CSc2ncc(-c3ccc(Cl)cc3)n2Cc2ccco2)c1	ROMK primary -4.6
Cn1c(=O)c2nnn(/N=C(\c3ccccc3)C3CC3)c2n(C)c1=O	L major viab 76 (no result: KCC2 mod)
COC(=O)c1ccc(OC(=O)CCN2c3ccccc3Sc3ccccc32)cc1	WT yeast gro inh 61 (no result: ROMK primary)
COc1ccc(N(CC(=O)NN=C2CCCCCCC2)S(=O)(=O)c2ccccc2)cc1Cl	none
COc1c(F)c(F)c(C(=O)Nc2ccc(N3CCN(Cc4ccccc4)CC3)cc2)c(F)c1F	L major viab 52
CC(C)(C)c1ccc(-c2nc(-c3ccncc3)no2)cc1	WT yeast gro inh 62 (no result: KCC2 mod)
O=C(Cc1nn[nH]n1)c1ccccc1O	none
CCCCc1c(C)nc2ccc(Br)cc2c1SCCC#N	WT yeast gro inh 60 (no result: ROMK primary)
COc1ccccc1NC(=O)C(=O)N(c1cccnc1)C(C(=O)NC(C)(C)C)c1ccccc1F (stereo not drawn)	none (no result: ROMK primary)
COc1cc(NC(=O)COc2ccc(Cl)cc2)ccc1-c1cc2ccccc2oc1=O	L major viab 63
CN1CCN(c2nc(-c3ccccn3)nc3ccccc23)CC1	L major viab 100 (no result: ROMK primary)
CCOCCCNC(=O)C1CCCN1C(=O)NC1CCCCC1 (stereo not drawn)	none (no result: ROMK primary)
CC(=C1C(=O)c2ccccc2C1=O)N1CCN(Cc2ccccc2)CC1	none (no result: KCC2 mod)
CC(C)(C)OC(=O)N/N=C/c1cc(N=Nc2ccccc2)ccc1O	none (no result: ROMK primary)
CCOC(=O)c1ccc(CC(=O)c2ccc(O)c(O)c2O)o1	Diaph inh CS 76
COc1cc(/C=N/NC(=O)c2cc(-c3ccc4c(c3)OCO4)n[nH]2)ccc1O	none
CSCCC(NC(=O)c1ccc(Cl)cc1)C(=O)OCC(=O)Nc1cc(Cl)ccc1C#N (stereo not drawn)	L major viab 54
Cn1c(=O)[nH]c(=O)c2c1nc(SCCN1CCCCC1)n2CCCc1ccccc1	L major viab 98 (no result: ROMK primary)
CC(c1nnnn1C(C)(C)C)N(Cc1cccnc1)Cc1ccccc1Cl (stereo not drawn)	L major viab 96
CCOC(=O)c1[nH]c2ccc(OC)cc2c1NC(=S)N1CCN(c2ccccc2)CC1	L major viab 77.1 (no result: ROMK primary)
O=C(/C=C/c1ccccc1)NC(NC(=S)Nc1ccc(Cl)cc1Cl)C(Cl)(Cl)Cl (stereo not drawn)	L major viab 59 (no result: ROMK primary)
CCC1=NN(C(=O)c2cccc(Br)c2)C(O)(c2ccc(Br)cc2)C1 (stereo not drawn)	KCC2 mod 6.5 (no result: ROMK primary)
COc1cc(/C=C2\SC(c3ccc(C)cc3)=NC2=O)cc(OC)c1O	Diaph inh CS 66, L major viab 57 (no result: KCC2 mod, ROMK primary)
N#Cc1cc(-c2ccccc2)nc(Oc2ccc(Cl)cc2)n1	L major viab 77
COc1ccccc1-c1nnc2n1N=C(c1ccc(O)c(O)c1)CS2	Diaph inh CS 51 (no result: KCC2 mod)
CCOc1ccc(-c2nc(-c3ccccc3)no2)cc1OCC	none (no result: KCC2 mod, ROMK primary)
CC(NC(=O)CSC1=NCCS1)c1ccccc1 (stereo not drawn)	none (no result: ROMK primary)
O=C(OCc1nc2ccccc2s1)c1ccccc1O	none
O=S(=O)(Nc1nccs1)c1ccc(Cl)cc1	none (no result: KCC2 mod)
COc1ccc(OCCC(=O)N2CCCCC2)cc1	WT yeast gro inh 88.0 (no result: KCC2 mod, ROMK primary)
CCc1c(C)nc2ccc(Br)cc2c1SCCC#N	none
CCN(CC)C(=S)SCC(=O)c1ccc(F)cc1	L major viab 78 (no result: KCC2 mod, ROMK primary)
COc1ccc(C(=O)NC(C(=O)NCC(=O)Nc2c(C)cccc2C)C(C)C)cc1 (stereo not drawn)	L major viab 67
CCc1ccc(/C=C(\C)C(=O)c2c(C)cc(C)[nH]c2=O)cc1	none
CC(C)NC(=O)NC(=O)CSc1nnc(COc2ccccc2F)n1C(C)C1CC2CCC1C2 (stereo not drawn)	L major viab 51 (no result: ROMK primary)
O=C(COC(=O)COc1ccc(Cl)cc1)Nc1ccc(F)c([N+](=O)[O-])c1	none
COc1ccc(NS(=O)(=O)c2ccc3oc(Nc4ccc5c(c4)OCCO5)nc3c2)cc1	L major viab 92.7, WT yeast gro inh 73.2 (no result: KCC2 mod)
CCc1cccc(NC(=O)Cc2cn(C)c3ccccc23)c1	none (no result: ROMK primary)
O=C(CSc1cn(CCNC(=O)c2ccc3ccccc3c2)c2ccccc12)NCc1ccco1	none (no result: ROMK primary)
Cn1ncc2c(Nc3ccc([N+](=O)[O-])cc3)nc(Cl)nc21	none (no result: Diaph inh CS, Diaphorase act, L major viab, ROMK primary, WT yeast gro inh)
O=C(NCc1cccc(C(F)(F)F)c1)C1CC(c2ccccc2C(F)(F)F)=NO1 (stereo not drawn)	none (no result: Diaph inh CS, Diaphorase act, L major viab, ROMK primary, WT yeast gro inh)
CCOC(=O)c1[nH]c2ccc(OC)cc2c1NC(=S)N1CCN(c2ccccn2)CC1	L major viab 53.8
O=c1[nH]c(=O)n([C@H]2C[C@H](O)[C@@H](CO)O2)cc1F	L major viab 82 (no result: ROMK primary)
C=CCN(C(=O)Nc1ccc(Cl)cc1)C1CC(=O)N(c2ccc(OC)cc2)C1=O (stereo not drawn)	none
CCN1CCN(c2nc(-c3cccnc3)nc3ccccc23)CC1	L major viab 54 (no result: ROMK primary)
O=C(Nc1ccccc1)N1N=C(c2ccc(F)cc2)CC1c1ccc(F)cc1 (stereo not drawn)	L major viab 92 (no result: ROMK primary)
O=S(=O)(c1ccc(-c2csc(Nc3ccc(F)cc3)n2)cc1)N1CCCC1	L major viab 64
Cc1c(C(=O)Oc2cccc3ccccc23)cnn1-c1ccccc1	none (no result: WT yeast gro inh)
O=C(Nc1ccccc1)/C(=C/c1ccccc1)c1ccccc1	L major viab 97.7 (no result: ROMK primary)
COC(=O)c1ccccc1NC(=O)C(=O)NCc1ccncc1	none
COc1ccc(-c2nnc(SCc3ccccc3F)o2)cc1OC	none
